According to the EternaBench riboswitch data:

System: MS2 coat protein
Test: apparent Kd, MS2 coat protein; higher = weaker binding; RNA-MaP array; FMN 200 µM where present
How it was run: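 Stalled E. coli RNA polymerase transcribed each design on Illumina sequencing-chip clusters. The clusters were titrated with SNAP-549-labelled MS2 coat protein, starting at 0.7 or 1.5 nM and doubling up to 3 µM, first without ligand and then with constant ligand, in 100 mM Tris-HCl pH 7.5, 80 mM KCl, 4 mM MgCl2, BSA, DTT, yeast tRNA and Tween-20. Green signal was normalised to red-channel RNA signal and to the control-cluster median Fmax. The apparent Kd is the median of filtered binding-curve fits made for each cluster.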

[1] = designed as: OFF switch for flavin mononucleotide, no ligand
[2] = ligand present: flavin mononucleotide, designed as: OFF switch for flavin mononucleotide
[3] = designed as: ON switch for flavin mononucleotide, no ligand
[4] = ligand present: flavin mononucleotide, designed as: ON switch for flavin mononucleotide

Sequence | apparent Kd [1] | apparent Kd [2] | apparent Kd [3] | apparent Kd [4]
CUGAAGUCAGGAUAUCGUUAAUUUAGUUGUUUGUAUUAGUUCGAGAAGGGACAUGAGGAUCACCCAUGUAAGUC | 33.9 nM | 45.9 nM | – | –
CUAUGAGCGAUAGGAUAUACUGAGAUUGAGUGGGUAGAAGGAUCGAUAGUGUAGAAGACAUGAGGAUCACCCAUGUUACGGGUU | – | – | 892 nM | 290 nM
CGGGAUUCCUGAGGAUAUGGAGCUGUCUACCUGGGCGACAUGAGGAUCACCCAUGUAGAACGCCUCCAGAAGGCAGCGAGAUUG | 27.3 nM | 23.8 nM | – | –
GGAAUACAUGAGGAUCACCCAUGUAAGGAUAUGCUGAUUAAAUUGGAUUAAUUAUGCAGCAGAAGGUACAAAAG | 78.7 nM | 79.6 nM | – | –
UUCUGUGUGUGCUAGGGCUGCACAUGAGGAUCACCCAUGUACAGAAGGUGGACACGCACUGUGGCCAAGGAUAUGUAACAUGUU | 11.2 nM | 36.2 nM | – | –
UUUACUUACGAAGGAUAUGGAUACAUGAGGAUCACCCAUGUAUGUAUGAUGAUCUAGUAGUUGGGCCAGAAGGUCGUGAUUAUU | 16.9 nM | 21.8 nM | – | –
GUGCUACAGCGGCGCACGAGACAUGAGGAUCACCCAUGUGACAGAAGGGACUUGUUAAAGGUAGGUCAGGAUAUGUCUUAAAAG | – | – | 291 nM | 81.4 nM
AGACCAGUUCUAGGAUAUGUGUGACGUGAGUAAACAGAAGGAGAACAUGAGGAUCACCCAUGUGGGCCAAUCAUCCUCACGUGG | 44.9 nM | 371 nM | – | –
CGUUGUUCCGCAGGAUAUGCAUUGGAUUACAAUGCAGAAGGGCGAUUACAUGAGGAUCACCCAUGUGUGGACAAUAAGGAAGAG | – | – | 1490 nM | 142 nM
CCAGCGUAUGUGAGGAUAUGCUGGUCCUUGGAUCAGCAGAAGGCACAUGAGGAUCACCCAUGUGGAAACGUUGG | 18.7 nM | 63.5 nM | – | –
CCGUAAGAGCGGACAUGAGGAUCACCCAUGUAAGAGUCAUCCAGAAGGUCAGCGCUAAAUGGAAUGAAGGAUAUGGAGUGGGUC | – | – | 668 nM | 357 nM
ACGUAUAGAGGAUAUAGUGAAUAUUACAUGAGGAUCACCCAUGUUCUUCAAAGCAUAUUCCUAGAAGGCUGAUGAA | 44.8 nM | 83.6 nM | – | –
UUCUUGGCAGGAUAUGCUUUUUUAGACAUGAGGAUCACCCAUGUGAUGAUUAUUGGUUUUGCAGAAGGGCCUUAAU | 53.6 nM | 87.5 nM | – | –
UGCACAUGAGGAUCACCCAUGUAUUGUUCGGUUAAUAGAAGUGAGGAUAUGCUUAAAAUAAGGUAGCAGAAGGCACUGGGUUCA | – | – | 27.8 nM | 29.6 nM
CUCUUGUUAGGAUAUCAAACCGGCAGCGGAGCCGCCGGAAGUGAGAAGGGACAUGAGGAUCACCCAUGUAAGAA | 81.6 nM | 256 nM | – | –
UUGGACGUAGUAGGAUAUGUAGGAUAUUCCUACAUGAGGAUCACCCAUGUUGACAUGGAAGAAGGACAGAAGGACGAUGUCCAU | – | – | 405 nM | 5.06 nM
UAGAAGUCAGGAUAUGCUGCUCGUCACUUGCGUGAUGAGUAGCAGAAGGGACAUGAGGAUCACCCAUGUAAAGC | 48.8 nM | 54.3 nM | – | –
CACCGGCCCUAUAUGUUCUAGACAUGAGGAUCACCCAUGUAUAGAAGGGUCUUCGCGAAACGCAGACAGGAUAUGUACAGGAGU | 6.08 nM | 9.13 nM | – | –
GUGUAGUCAGGAUAUACAUAGGAAGAGAAGAGAAGAGAAGUACAUGAGGAUCACCCAUGUAGAAGGGACAGUGU | 24.3 nM | 25.1 nM | – | –

Sequence | apparent Kd [1] | apparent Kd [2] | apparent Kd [3] | apparent Kd [4]
UCAUGCAUAGCGAUAUGAUCGAGAGAUCAUGUCGCUAAAUUUAGAAGGACAUGAGGAUCACCCAUGUAGGAUAUGGGAGCAUGU | – | – | 535 nM | 63.2 nM
UUACUCAUGUAAGGAUAUGCAGCCGUUUCGGCUGCAGAAGGUACUAUAAUACAUGAGGAUCACCCAUGUCUAUAAAAUAAAGGC | – | – | 48.9 nM | 50.2 nM
AGCUAAGAGUUAAUUGUGACAGUGAGAAGGCAAUAGUUUGUGACCGACAUGAGGAUCACCCAUGUUGAGGAUAUCACUAGCUAC | 6.83 nM | 19.4 nM | – | –
UCGCUGCGAGGAUAUACGUGCGCGCGCUCGCGUGCGCGCGUACAUGAGGAUCACCCAUGUAGAAGGCGCGCUGC | 17.1 nM | 18.3 nM | – | –
AUCAGCUCGUCAGGAUAUACAUCACUGCUUCGGCAGUGUAUUAAGGUCACAUGAGGAUCACCCAUGUAGAAGGGACGAGCUGAU | 21.2 nM | 142 nM | – | –
AGAGCGAUAGGAUAUACAUGAGGAUCACCCAUGUUAAAAGUGGAAUCCUUGGACGCAUGUAGAAGGAUUGCGCC | 49.7 nM | 94.2 nM | – | –
AGUCGGCGAGGAUAUACAUGAGGAUCACCCAUGUGUGAUCCUAGACCUGUAGGUCCAUGUAGAAGGCGCUGACA | 19.6 nM | 23.6 nM | – | –
ACCGACACUUACAUGAGGAUCACCCAUGUGUGUAAUCGGACACAGGAUAUCCAUGGUAAGUAUCGGGAGAAGGGUGGAAAGAAA | – | – | 88.9 nM | 233 nM
GUAGCUACAUGAGGAUCACCCAUGUAGGAUAUCGCUAUUGUAAUCAUGUUACAUGAUUACAAUAGCGAGAAGGACGUGAGCUAC | 8.39 nM | 8.7 nM | – | –
GCCAGAGCAGGAUAUUCAAUAUCACACAUGAGGAUCACCCAUGUCCGGCGAAAGCUGGAGGGAGAAGGGCUCUGGC | 62.6 nM | 18.7 nM | – | –
GGUGCGUAUGUGAGGAUAUGCUGGUCCUUGGCUCGGCAGAAGGCACAUGAGGAUCACCCAUGUGGUGUCGUUCC | 52.5 nM | 222 nM | – | –
CAUUAAUUCAUUAUAGUAAUUAUACAGGAUAUGUAACAUGAGGAUCACCCAUGUAUUCUUGGUUAACAGAAGGGUAUUACAAGU | 16.5 nM | 28.4 nM | – | –
AAUUGACACGUAGGAUAUCGCUUUAAUUUAACACGAGAAGGACGUACAUGAGGAUCACCCAUGUUAAAUGGUGUAGAUUAAUUG | 167 nM | 382 nM | – | –
GCGUAAUAGGUGUAGCUAGUCGUGCAAGAAGGGUGGUGAACAUGAGGAUCACCCAUGUGGUCAGUACAGGAUAUUGCUAUACGC | – | – | 542 nM | 130 nM
AAUUGAAACGUAGGAUAUCGCUAUUAAUUAAUUCGAGAAGGACGUACAUGAGGAUCACCCAUGUUUAAUGGUGUAGUUUAGUUG | 179 nM | 252 nM | – | –
GGAUACAUCGGAGGAUAUCAUGUAAAUACAUGAGGAUCACCCAUGUCGAUGGAGACAUCGGAGAUUGAGAAGGCCGAUGUACCG | – | – | 164 nM | 8.95 nM
CCUAGUUGGUAAGGAUAUCCUACACUGUUCUGACCCGUGCGAGCUACAUGAGGAUCACCCAUGUGGGAGAAGGUGCGUCAACGC | 18.2 nM | 17.9 nM | – | –
UUUGUUUAUGCAGGAUAUUGUAUUUUAUUACAUCAAGAAGGGCAUUACAUGAGGAUCACCCAUGUUAUCUUAUGGUUAACUAGU | 20.8 nM | 21.3 nM | – | –
UAGAUGGGAGGAUAUACGUAUAUGCAGGUUCGUGUGGUGCUACAUGAGGAUCACCCAUGUAGAAGGCCCGUCUU | – | 38.6 nM | – | –

Sequence | apparent Kd [1] | apparent Kd [2] | apparent Kd [3] | apparent Kd [4]
UAGUGCGUUAGAGGAUAUUCAAGGUGAAAAAAAAAUACAUGAGGAUCACCCAUGUAAAAACAUGAGGAGAAGGCUGAUGUGCUA | – | – | 38.6 nM | 27.6 nM
ACAUAAUACGAGAAGGGAGUACAUGAGGAUCACCCAUGUGCUCAGGUGUACUCAGGAUAUCGGCUGACGCAAGGUUCAGGGAAU | 11.6 nM | 94.3 nM | – | –
UGAUCUUGGGUCAGGAUAUGCUGGUAUUUUUGCCAGCAGAAGGGACAUGAGGAUCACCCAUGUUCUUGGUUUUU | 11.7 nM | 14.9 nM | – | –
CGUUGUUAAGGAUAUGGACUCUUGAACAUGAGGAUCACCCAUGUGCGCGUGGUCUAAAUACCAGAAGGUGGCCGCC | 31.7 nM | 29.3 nM | – | –
AUGUCUUAGUAGAAGGGACAUCGGCUGGUAAGCAUCAUCUCCUUCUCACAUGAGGAUCACCCAUGUCAGGAUAUACUAAGAUAC | – | 38.5 nM | – | –
GACUGCCGAGGAUAUACAUGAGGAUCACCCAUGUGCUUCAGCAUCGAAAGAUGCAUGGGUAGAAGGCGGUAGUC | 27.4 nM | 72 nM | – | –
GGCGUUGAAGGAUAUUGAUAUCCGGACAUGAGGAUCACCCAUGUGAGACAUACUUAUAUGCGAGAAGGUCAGGCCC | 160 nM | 139 nM | – | –
GAGUGGAAGGCCGCUACAUGAGGAUCACCCAUGUGCUAAGCACAGGAUAUCGCGCGGACCCGGCGCGAGAAGGGUGACGGCCUG | – | – | 463 nM | 268 nM
UAAUAAUUAUGAGGAUAUAUACAACAUGAGGAUCACCCAUGUACCCAUGUAGUAGAAGGCAUAUUUUUAUUUAAUAAUAUAACU | – | – | 60.4 nM | 27.6 nM
UCGCUGCGAGGAUAUACAUGAGGAUCACCCAUGUGCGGGUCCGGGUCUUUGUCCAUUAGUAGAAGGCGCAGUGA | 305 nM | 82.7 nM | – | –
GCCGGAGCAGGAUAUCUAAUAUAUCACAUGAGGAUCACCCAUGUCCAGCGAAAGCUGGAGGGAGAAGGGCUCUGGC | 164 nM | 44.4 nM | – | –
CGCAAGUCAGGAUAUUCGACUGGUAAAUCUGUGGAUCAGUAGGAGAAGGGACAUGAGGAUCACCCAUGUUUGUU | 28.6 nM | 31.9 nM | – | –
ACAUACAUUCGAGGAUAUCGGUGAGAAAUCUUUCGAGAAGGCGAUUCAUGAUUUAUUAUCCUGGACAUGAGGAUCACCCAUGUA | – | – | 78.9 nM | 62.8 nM
GUAGAGUAAGGAUAUGUAGAAUAGGAUAGAAUGGUUAGAAUACAGAAGGUACAUGAGGAUCACCCAUGUAAUGU | 17.7 nM | 19.6 nM | – | –
CGUGUUGACGAAGGAUAUGGAUACAUGAGGAUCACCCAUGUAUAUUUUGUGAUCAAGUUUAAGAUCCAGAAGGUCGUUGACACG | 77.6 nM | 131 nM | – | –
GUAUGAGCGAUAGGAUAUACUGAGAUUGAAUGGGUAGAAGGAUCACUUGUGUGGAAGACAUGAGGAUCACCCAUGUCACGGGCC | – | – | 52.3 nM | 157 nM
GUACCUUAUGAGAAGGCGAUCAUGAAACAUGAUCGAGGAUAUCAUGUAAACAUGAGGAUCACCCAUGUAUGGGUAUUAUGGUAA | – | – | 31.8 nM | 10.2 nM
AACUGGUGUGAGAAGGGACGUAUCUCCAUGAGGGCAGGGCUAUUAGAGAAGUCAGGAUAUCACAUGAGGAUCACCCAUGUGACG | 8.33 nM | 9.02 nM | – | –
